# Article PMC6396188 (ACS Central Science, 2019)
# Where no end group is shown, it is not given here. ROX = carboxy-X-rhodamine
# Legend:
# IL-1α = experiment: On-bead binding specificity test; design: species or system human; details: 50 nM ROX-IL-1α, PEGA beads, Figure 4B
# IL-1β [1] = molecular target: T1, IL-1β (Homo sapiens, UniProt P01584); experiment: On-bead binding assay by fluorescence microscopy; details: on PEGA beads, 50 nM ROX-IL-1β
# Method in brief: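 Human IL-1β came from a codon-optimised gene with an N-terminal His-tag, expressed in E. coli BL21(DE3) and purified by Ni-NTA then size exclusion in PBS. It was labelled with 3 equiv ROX-NHS for 1 h at room temperature, excess dye removed on G-25 gel filtration, and quantified by 660 nm protein assay. Acetylated beads without β-body served as negative control. ROX read at 560/14 nm excitation and 605/52 nm emission.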
# IL-2 = experiment: Sandwich assay for IL-2; assay type: binding, human; details: for detection of IL-2 in sandwich assay: capture bead-4 plus detection ROX-5, 50 nM IL-2, deionized water; for bead fluorescence in sandwich assay before protein addition: capture bead-4 plus detection ROX-5, deionized water, no IL-2
# IL-1β [2] = molecular target: T1, IL-1β; experiment: Sandwich assay for IL-1β; assay type: binding; details: capture 10 with detection ROX-2, 50 nM IL-1β, deionized water
# [3] = Unspecific interaction between capture and detection β-body; assay type: binding
# Method in brief: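 Capture β-body was covalently linked to PEGA1900 beads and mixed in solution with purified ROX-labelled detection β-body, with no target protein added. For the IL-1β pair, incubation was in deionised water in glass vials for 3 h. Beads were then imaged by wide-field fluorescence microscopy for ROX at 560/14 nm excitation and 605/52 nm emission.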
# IL-6 = experiment: Sandwich assay for IL-6; assay type: binding, human; details: capture 6 / ROX-labeled 7, with 0.05–0.1 M urea, 20 nM IL-6
# GFP [4] = molecular target: T2, GFP (Aequorea victoria, UniProt P42212, F64L/H231L/S65T); experiment: Affinity purification of GFP from cell lysate on PEGA-β-body column, SDS-PAGE; details: packed PEGA column, washed with water, eluted with PBS
# Method in brief: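 GFP from Aequorea victoria, with an N-terminal His-tag, was expressed in E. coli BL21(DE3) from a pET plasmid. Culture was in LB with 100 μg/mL ampicillin at 37 °C to mid-exponential phase, then induced with 1 mM IPTG for 18 h at 20 °C. Cells were lysed in 50 mM Tris, 0.5 M NaCl, pH 8.0 with lysozyme and sonication, then clarified. SDS-PAGE gels were Coomassie-stained.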
# GFP [5] = molecular target: T2, GFP; experiment: On-bead binding assay by fluorescence microscopy; details: on PEGA beads, 50 nM GFP
# Method in brief: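 Recombinant N-terminally His-tagged GFP expressed in E. coli BL21(DE3), purified by Ni-NTA then size exclusion in PBS pH 7.4. Concentration from A490 (ε 55 000 M–1 cm–1). PEGA beads bearing the test compound placed in microplate wells with 50 nM GFP. N-acetylated beads served as negative control. Bead fluorescence imaged by microscopy (ex 482/18 nm, em 520/28 nm).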
# GFP [6] = molecular target: T2, GFP; experiment: On-bead microplate equilibrium binding assay, GFP
# Method in brief: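 Three equal-sized PEGA beads bearing the test compound per well, in triplicate. Purified His-tagged GFP in Milli-Q water, two-fold serial dilutions from 20 μM. Incubated overnight at room temperature to equilibrium. Per-bead fluorescence quantified by microscopy (1 ms exposure, GFP filter set). Kd from a one-site specific binding nonlinear regression fit; points average 3–6 measurements.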
# GFP [7] = molecular target: T2, GFP; experiment: Binding of GFP from E. coli cell lysate to β-body beads; details: beads with lysed E. coli cells expressing GFP
# Method in brief: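 PEGA beads carrying the test compound incubated with lysed E. coli cells expressing GFP. Bead-bound GFP imaged by wide-field fluorescence microscopy (ex 482/18 nm, em 520/28 nm). For capture, beads washed with water, bound GFP eluted with PBS, and the eluate analysed by SDS-PAGE alongside the whole-cell lysate.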
# IL-1β [8] = molecular target: T1, IL-1β; experiment: On-bead microplate equilibrium binding assay, IL-1β
# Method in brief: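 Human IL-1β, N-terminal His-tag, expressed in E. coli BL21(DE3), purified by Ni-NTA and size exclusion. Labelled with 3 equiv ROX-NHS for 1 h at room temperature, free dye removed on G-25. Three compound-bearing PEGA beads per well, in triplicate. Two-fold dilutions from 10 μM in 5 mM phosphate buffer, overnight incubation. ROX fluorescence imaged at 2 ms exposure. Kd from one-site nonlinear fit.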
# [9] = molecular target: human recombinant IL-2 (ProSpec) (human, UniProt P60568 21-153); experiment: on-bead fluorescence microscopy
# Sequence of human recombinant IL-2 (ProSpec) (P60568 21-153): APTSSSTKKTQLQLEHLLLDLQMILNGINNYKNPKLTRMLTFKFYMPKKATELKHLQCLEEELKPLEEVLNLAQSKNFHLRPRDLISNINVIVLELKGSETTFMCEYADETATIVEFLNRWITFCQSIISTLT
molecule,measurement,setting,value
ETDTYTETYPGRTITWTITDG [β-body 2],binding of ROX-labeled IL-1α to β-body beads (specificity),IL-1α,no interaction
same,binding of ROX-labeled IL-1β to β-body beads,IL-1β [1],binding was observed
NTVTNTMTRPGVTETVTQTDG [β-body 4],detection of IL-2 in sandwich assay,IL-2,fluorescent beads were then observed exclusively after addition of 50 nM of IL-2
same,bead fluorescence in sandwich assay before protein addition,IL-2,no observation of fluorescence on the beads
ROX-ETDTYTETYPGYTSTWTITDG [ROX-2],detection of IL-1β in sandwich assay,IL-1β [2],enabled us to also detect IL-1β in nanomolar concentrations
same,unspecific binding of detection peptide to capture peptide,[3]; ROX-labeled 2 / capture 3 (IL-1β pair),could not be prevented without affecting at the same time the binding of IL-1β
ROX-TMTDTDTYPGFTDTLTHAG [ROX-7],unspecific interaction between capture and detection peptide at surface of beads,"[3]; capture 6 / ROX-labeled 7 (IL-6 pair), no urea",some unspecific interaction
same,fluorescence from beads with IL-6 added,IL-6,remained strongly fluorescent
ROX-TRTLTYTEPGITQTKTEAG [ROX-5],detection of IL-2 in sandwich assay,IL-2,fluorescent beads were then observed exclusively after addition of 50 nM of IL-2
same,bead fluorescence in sandwich assay before protein addition,IL-2,no observation of fluorescence on the beads
TETKTVTITRPKMTWTFTHTVTG [β-body 1],purification of GFP from cell lysate,GFP [4],a significant up-concentration of GFP was achieved with removal of the majority of other proteins in the cell lysate
same,binding of GFP to β-body beads,GFP [5],binding was observed
same,Kd,GFP [6],184 ± 28.6 nM
same,binding of GFP from cell lysate,GFP [7],binding was observed
same,transfer of fluorescence from lysate to beads,GFP [7],quantitatively transferred from the lysate to the beads
TWTETYTWTEPGDTQTLTITNTG [β-body 3],Kd,IL-1β [8],610 ± 50 nM
{ROX}-TRTLTYTEPGITQTKTEAG (designed binder) [ROX-labeled β-body 5],binding result,[9],binds
